Experimental data as given in ChEMBL document CHEMBL1799920, “Total synthesis and pharmacological characterization of solomonsterol A, a potent marine pregnane-X-receptor agonist endowed with anti-inflammatory activity” (J Med Chem, 2011).
Calls of active or inactive are those of the source. The rule behind the calls is not given here.

Assays:
Mus musculus [1] = test: Antiinflammatory activity against trinitrobenzenesulfonic acid-induced colitis in human PXR expressing transgenic C57/BL6 mouse assessed as decrease in IL-12p70 protein level in colon at 10 mg/kg, po qd after 5 days; assay type: functional, organism-based; design: dose 10 mg/kg; conditions: C57Bl/6
Mus musculus [2] = test: Antiinflammatory activity against trinitrobenzenesulfonic acid-induced colitis in human PXR expressing transgenic C57/BL6 mouse assessed as induction of CYP3A11 mRNA expression in colon at 10 mg/kg, po qd after 5 days by quantitative RT-PCR; assay type: functional, organism-based; design: dose 10 mg/kg; conditions: C57Bl/6
In short: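 Cyp3A11 mRNA in colon of TNBS-colitic hPXR mice was measured by SYBR Green qPCR (50 ng template, 0.2 μM primers). Cycling was 95 °C for 2 min, then 40 cycles of 95/55/72 °C, with each reaction run in triplicate. Expression was calculated by ΔΔCT against GAPDH relative to untreated control. Mean ± SE, 5 mice/group.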

Mus musculus [3] = test: Antiinflammatory activity against trinitrobenzenesulfonic acid-induced colitis in human PXR expressing transgenic C57/BL6 mouse assessed as increase in TGF-beta1 protein level in colon at 10 mg/kg, po qd after 5 days; conditions: C57Bl/6
Mus musculus [4] = test: Antiinflammatory activity against trinitrobenzenesulfonic acid-induced colitis in human PXR expressing transgenic C57/BL6 mouse assessed as decrease in occurrence of diarrhea at 10 mg/kg, po qd administered 3 days before TNBS challenge measured after 7 days; assay type: functional, organism-based; design: dose 10 mg/kg; conditions: C57Bl/6
In short: (§1)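 Clinical read-outs in hPXR mice with TNBS colitis (0.5 mg/mouse intrarectally in 50% ethanol after a 16 h fast). Oral dosing at 10 mg/kg once daily (DMSO diluted in 1% methylcellulose) started 3 days before TNBS. Diarrhea was scored and body weight recorded, weight expressed as delta percentage versus the day before TNBS; sacrifice was 4 days after TNBS. n = 6–7.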

Mus musculus [5] = test: Antiinflammatory activity against trinitrobenzenesulfonic acid-induced colitis in human PXR expressing transgenic C57/BL6 mouse assessed as decrease in TNF-alpha protein level in colon at 10 mg/kg, po qd after 5 days by ELISA; assay type: functional, organism-based; design: dose 10 mg/kg; conditions: C57Bl/6
In short: (§2)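 TNFα and IL-10 were measured by ELISA in colon homogenates (T-PER lysis, 10,000g for 15 min at 4 °C) from TNBS-colitic hPXR mice. Mice were dosed orally at 10 mg/kg once daily in DMSO/1% methylcellulose, starting 3 days before intrarectal TNBS (0.5 mg/mouse). Values were normalized to protein; mean ± SE, 6–7 mice/group.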

Mus musculus [6] = test: (§3) Antiinflammatory activity against trinitrobenzenesulfonic acid-induced colitis in human PXR expressing transgenic C57/BL6 mouse assessed as decrease in appearance of epithelial erosions in colon at 10 mg/kg, po qd administered 3 days before TNBS challenge measured after 7 days by haematoxylin/eosin staining; assay type: functional, organism-based; design: dose 10 mg/kg; conditions: C57Bl/6
In short: (§4)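 TNBS colitis in male hPXR mice (human PXR on mouse PXR-null background). After a 16 h fast and light ketamine/xylazine i.p. anesthesia, mice received TNBS 0.5 mg/mouse in 50% ethanol intrarectally by catheter. Dosing was 10 mg/kg orally once daily, dissolved in DMSO and diluted in 1% methylcellulose, starting 3 days before TNBS. Colons were taken 4 days after TNBS and stained with H&E. n = 6–7.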

Mus musculus [7] = test: Antiinflammatory activity against trinitrobenzenesulfonic acid-induced colitis in human PXR expressing transgenic C57/BL6 mouse assessed as decrease in cellular infiltrate in colon at 10 mg/kg, po qd administered 3 days before TNBS challenge measured after 7 days; assay type: functional, organism-based; design: dose 10 mg/kg; conditions: C57Bl/6; in short: as §4
Mus musculus [8] = test: Antiinflammatory activity against trinitrobenzenesulfonic acid-induced colitis in human PXR expressing transgenic C57/BL6 mouse assessed as decrease in microscopic colon damage at 10 mg/kg, po qd administered 3 days before TNBS challenge measured after 7 days; assay type: functional, organism-based; design: dose 10 mg/kg; conditions: C57Bl/6
In short: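 Microscopic colon damage in the prophylactic TNBS model in hPXR mice: oral 10 mg/kg daily, in DMSO/1% methylcellulose, from 3 days before intrarectal TNBS (0.5 mg/mouse in 50% ethanol). Colons were collected at day 4 post-TNBS, formalin-fixed, paraffin-embedded and H&E-stained, then graded blind on a 0–4 scale (leukocyte infiltration, vascular density, wall thickening, goblet cell loss). n = 6–7.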

Mus musculus [9] = test: Antiinflammatory activity against trinitrobenzenesulfonic acid-induced colitis in human PXR expressing transgenic C57/BL6 mouse assessed as decrease in INF-gamma protein level in colon at 10 mg/kg, po qd after 5 days; assay type: functional, organism-based; design: dose 10 mg/kg; conditions: C57Bl/6
Mus musculus [10] = test: Antiinflammatory activity against trinitrobenzenesulfonic acid-induced colitis in human PXR expressing transgenic C57/BL6 mouse assessed as decrease in evidence of mucosal hemorrhage damage at 10 mg/kg, po qd administered 3 days before TNBS challenge measured after 7 days; assay type: functional, organism-based; design: dose 10 mg/kg; conditions: C57Bl/6
In short: (§5)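 hPXR male mice were fasted 16 h and given TNBS intrarectally (0.5 mg/mouse in 50% ethanol). Oral 10 mg/kg once daily (DMSO stock diluted in 1% methylcellulose) began 3 days before TNBS; vehicle controls received 1% methylcellulose. Four days after TNBS, colon macroscopic appearance was graded blind for induration, edema, thickness and mucosal hemorrhage. n = 6–7.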

Mus musculus [11] = test: as §3, with “submucosal edema” for “epithelial erosions”; assay type: functional, organism-based; design: dose 10 mg/kg; conditions: C57Bl/6; in short: as §4
Mus musculus [12] = test: Antiinflammatory activity against trinitrobenzenesulfonic acid-induced colitis in human PXR expressing transgenic C57/BL6 mouse assessed as decrease in presence of indurations in colon at 10 mg/kg, po qd administered 3 days before TNBS challenge measured after 7 days; assay type: functional, organism-based; design: dose 10 mg/kg; conditions: C57Bl/6; in short: as §5
Mus musculus [13] = test: Antiinflammatory activity against trinitrobenzenesulfonic acid-induced colitis in human PXR expressing transgenic C57/BL6 mouse assessed as decrease in edema of colon at 10 mg/kg, po qd administered 3 days before TNBS challenge measured after 7 days; assay type: functional, organism-based; design: dose 10 mg/kg; conditions: C57Bl/6; in short: as §5
Mus musculus [14] = test: Antiinflammatory activity against trinitrobenzenesulfonic acid-induced colitis in human PXR expressing transgenic C57/BL6 mouse assessed as decrease in MIP-1alpha protein level in colon at 10 mg/kg, po qd after 5 days; assay type: functional, organism-based; design: dose 10 mg/kg; conditions: C57Bl/6
THP-1 = test: Inhibition of NF-kappaB p65 DNA binding activity in LPS-stimulated human THP1 cells at 10 uM after 3 hrs by electrophoretic mobility shift assay; assay type: cell-based
In short: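 THP-1 cells were pretreated with compound (10 μM) or vehicle for 3 h, then LPS 1 μg/mL was added for 20 h. Nuclear extracts were incubated with biotinylated NF-κB probe for 20 min at room temperature, run on a 6% native gel and detected by chemiluminescence. Specificity was checked by cold-probe competition and p65 antibody supershift. Three independent experiments.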

Mus musculus [15] = test: Antiinflammatory activity against trinitrobenzenesulfonic acid-induced colitis in human PXR expressing transgenic C57/BL6 mouse assessed as decrease in thickness of colon at 10 mg/kg, po qd administered 3 days before TNBS challenge measured after 7 days; assay type: functional, organism-based; design: dose 10 mg/kg; conditions: C57Bl/6; in short: as §5
[16] = target: T1, Nuclear receptor subfamily 1 group I member 2 (Homo sapiens, UniProt O75469); test: Transactivation of human PXR expressed in HepG2 cells after 18 hrs by luciferase reporter gene assay; assay type: cell-based
T1 sequence (O75469 whole entry): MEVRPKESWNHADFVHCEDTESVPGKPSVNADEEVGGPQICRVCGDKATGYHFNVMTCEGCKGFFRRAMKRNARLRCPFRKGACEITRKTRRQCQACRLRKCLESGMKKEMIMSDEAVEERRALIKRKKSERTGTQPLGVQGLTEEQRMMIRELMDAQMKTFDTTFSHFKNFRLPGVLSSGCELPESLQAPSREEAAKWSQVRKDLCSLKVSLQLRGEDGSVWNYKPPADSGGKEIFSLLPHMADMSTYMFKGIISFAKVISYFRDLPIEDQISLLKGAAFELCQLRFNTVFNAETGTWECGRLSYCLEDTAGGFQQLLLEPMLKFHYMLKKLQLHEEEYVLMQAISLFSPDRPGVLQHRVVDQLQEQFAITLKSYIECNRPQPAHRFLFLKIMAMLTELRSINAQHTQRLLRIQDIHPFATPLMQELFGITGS
In short: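 HepG2 cells were transiently transfected with pSG5-PXR, pSG5-RXR, pCMV-βgal and a CYP3A4-promoter luciferase reporter. 48 h after transfection, cells were stimulated for 18 h at 0.1, 1 and 10 μM. Luciferase was normalised to β-galactosidase; n = 4. Relative EC50 from n = 3.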

Mus musculus [17] = test: Antiinflammatory activity against trinitrobenzenesulfonic acid-induced colitis in human PXR expressing transgenic C57/BL6 mouse assessed as decrease in weight loss at 10 mg/kg, po qd administered 3 days before TNBS challenge measured after 7 days; assay type: functional, organism-based; design: dose 10 mg/kg; conditions: C57Bl/6; in short: as §1
Mus musculus [18] = test: Antiinflammatory activity against trinitrobenzenesulfonic acid-induced colitis in human PXR expressing transgenic C57/BL6 mouse assessed as decrease in colonic myeloperoxidase activity at 10 mg/kg, po qd after 5 days using trimethylbenzidine as substrate by spectrophotometry; assay type: functional, organism-based; design: dose 10 mg/kg; conditions: C57Bl/6
In short: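 Colon myeloperoxidase from TNBS-colitic hPXR mice given oral 10 mg/kg daily. Colon was lysed in T-PER and minced, then centrifuged at 10,000g for 15 min at 4 °C. After two freeze/thaw cycles, MPO in the homogenate was measured spectrophotometrically with TMB substrate and normalized to protein. Mean ± SE, 6–7 mice/group.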

Mus musculus [19] = test: Antiinflammatory activity against trinitrobenzenesulfonic acid-induced colitis in human PXR expressing transgenic C57/BL6 mouse assessed as increase in IL-10 protein level in colon at 10 mg/kg, po qd after 5 days by ELISA; assay type: functional, organism-based; design: dose 10 mg/kg; conditions: C57Bl/6; in short: as §2

Structure (SMILES): CO[C@H]1/C=C/O[C@@]2(C)Oc3c(C)c(O)c4c(O)c(c5c(nc6cc(C)ccn65)c4c3C2=O)NC(=O)/C(C)=C\C=C\[C@H](C)[C@H](O)[C@@H](C)[C@@H](O)[C@@H](C)[C@H](OC(C)=O)[C@@H]1C [RIFAXIMIN]
- Activity (Mus musculus [1]): Active
- Activity (Mus musculus [2]): Active
- Activity (Mus musculus [3]): Active
- Activity (Mus musculus [4]): Active
- Activity (Mus musculus [5]): Active
- Activity (Mus musculus [6]): Active
- Activity (Mus musculus [7]): Active
- Activity (Mus musculus [8]): Active
- Activity (Mus musculus [9]): Active
- Activity (Mus musculus [10]): Active
- Activity (Mus musculus [11]): Active
- Activity (Mus musculus [12]): Active
- Activity (Mus musculus [13]): Active
- Activity (Mus musculus [14]): Active
- Activity (THP-1): Active
- Activity (Mus musculus [15]): Active
- EC50 [16]: 2200 nM
- Activity (Mus musculus [17]): Active
- Activity (Mus musculus [18]): Active
- Activity (Mus musculus [19]): Active
